# Data: ChEMBL document CHEMBL1143831, “Small molecule inhibitors of aggregation indicate that amyloid beta oligomerization and fibrillization pathways are independent and distinct” (J Biol Chem, 2007)
# Where a name gives a salt, the structure may show the parent alone. The source made the active and inactive calls. The rule behind the calls is not given here.
# What was measured:
# [1] = Inhibition of synthetic amyloid beta-42 oligomerization by ELISA
# [2] = Inhibition of synthetic amyloid beta42 oligomer formation by Western blot
# In short: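 Aβ42 (NaOH stock, 45 µM final) incubated in PBS pH 7.4, 0.02% sodium azide at room temperature without stirring for 5 days, with compound at 300 µM in DMSO; vehicle controls at 1% DMSO. Aliquots were mixed 1:1 with 2x SDS sample buffer, boiled 5 min, and run on 4-20% Tris-HCl gels. The gels were transferred to nitrocellulose and probed with A11 anti-oligomer antibody, with 6E10 also used.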
# [3] = Inhibition of synthetic amyloid beta42 fibrillation at 300 uM by ThT fluorescence analysis relative to control
# In short: (§1)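 Aβ42 (45 µM final) from 2 mM NaOH stock, sonicated, diluted into 10 mM HEPES, 100 mM NaCl, 0.02% sodium azide, pH 7.4; stirred at room temperature 4 days with compound in DMSO (controls 1% DMSO). Aliquot mixed with 3 µM ThT; ex 442 nm, em 482 nm; corrected with parallel protein-free reactions; triplicate, % of control.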
# [4] = Inhibition of synthetic amyloid beta-42 fibrillation at 300 uM by light scattering analysis relative to control
# In short: (§2)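 Aβ42 (45 µM final) from 2 mM NaOH stock, diluted into 10 mM HEPES, 100 mM NaCl, 0.02% sodium azide, pH 7.4; stirred at room temperature 4 days with compound in DMSO (controls 1% DMSO). Turbidity at 400 nm, corrected by the 400 nm reading of supernatant after 14,000 rpm, 30 min centrifugation; triplicate, relative to control.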
# [5] = Inhibition of synthetic amyloid beta-42 fibrillation at 30 uM by ThT fluorescence analysis relative to control; in short: as §1
# [6] = Inhibition of synthetic amyloid beta-42 fibrillation at 30 uM by light scattering analysis relative to control; in short: as §2
Molecule,IC50 [1],Activity [2],also measured
COc1cccc(C=O)c1O,6.15 µM,inactive,
CCN(CC)c1ccc2c(-c3ccccc3C(C)=O)c3ccc(=[N+](CC)CC)cc-3oc2c1,310 µM,,
COc1ccc2nc3cc(Cl)ccc3c(NC(C)CCCN(CCCl)CCCl)c2c1 (stereo not given),2050 µM,,
"O=C1C=Cc2ccccc2C1=O [1,2-NAPHTHOQUINONE]",11.5 µM,inactive,
"O=C(c1ccccc1O)c1ccccc1O [2,2'-DIHYDROXYBENZPHENONE]",244 µM,,
CNc1ccc2nc3ccc(N)cc3[s+]c2c1 [AZURE C],0.09 µM,inactive,
CCN(CCO)c1ccc(/N=N/c2sc3cc(OC)ccc3[n+]2C)cc1 [BASIC BLUE 41],0.12 µM,inactive,
COc1cc(-c2ccc(/N=N/c3ccc4c(S(=O)(=O)O)cc(S(=O)(=O)O)c(N)c4c3O)c(OC)c2)ccc1/N=N/c1ccc2c(S(=O)(=O)O)cc(S(=O)(=O)O)c(N)c2c1O [CHICAGO SKY BLUE SODIUM],2.58 µM,inactive,
Nc1c(/N=N/c2ccc(-c3ccc(/N=N/c4cc(S(=O)(=O)O)c5ccccc5c4N)cc3)cc2)cc(S(=O)(=O)O)c2ccccc12 [CONGO RED],10 µM,inactive,
COc1cc(/C=C/C(=O)CC(=O)/C=C/c2ccc(O)c(OC)c2)ccc1O [CURCUMIN],361 µM,,
COc1cccc2c1C(=O)c1c(O)c3c(c(O)c1C2=O)C[C@@](O)(C(C)=O)C[C@@H]3O[C@H]1C[C@H](N)[C@H](O)[C@H](C)O1 [DAUNORUBICIN HYDROCHLORIDE],7.48 µM,inactive,
O=C(O)c1ccccc1-c1c2cc(Br)c(=O)c(Br)c-2oc2c(Br)c(O)c(Br)cc12 [EOSIN Y SODIUM],2790 µM,,
COc1ccc2c(c1)c(CC(=O)O)c(C)n2C(=O)c1ccc(Cl)cc1 [INDOMETHACIN],958 µM,,
O=C1C=CC(=O)c2c(O)cccc21 [JUGLONE],67.6 µM,Active,
O=c1cc2oc3cc(O)c(-c4ccc(O)cc4O)cc3nc-2cc1-c1ccc(O)cc1O [LACMOID],25.5 µM,inactive,
C=C1c2c(Cl)ccc(O)c2C(=O)C2=C(O)[C@]3(O)C(=O)C(C(N)=O)=C(O)[C@@H](N(C)C)[C@@H]3[C@@H](O)[C@H]12.O=C(O)c1cc(S(=O)(=O)O)ccc1O [MECLOCYCLINE SULFOSALICYLATE],0.25 µM,inactive,
O=c1c(O)c(-c2cc(O)c(O)c(O)c2)oc2cc(O)cc(O)c12 [MYRICETIN],107 µM,Active,
Cc1ccc2ccc3ccc(C)nc3c2n1 [NEOCUPROINE],17.4 µM,inactive,
CC(Cc1ccc(O)c(O)c1)C(C)Cc1ccc(O)c(O)c1 (stereo not given) [NORDIHYDROGUAIARETIC ACID],14.5 µM,inactive,
OCCN1CCN(CCCN2c3ccccc3Sc3ccc(Cl)cc32)CC1 [PERPHENAZINE],26.1 µM,,
O=S1(=O)OC(c2ccc(O)cc2)(c2ccc(O)cc2)c2ccccc21 [PHENOLSULFONPHTHALEIN],426 µM,,
CO[C@H]1/C=C/O[C@@]2(C)Oc3c(C)c(O)c4c(O)c(cc(O)c4c3C2=O)NC(=O)/C(C)=C\C=C\[C@H](C)[C@H](O)[C@@H](C)[C@@H](O)[C@@H](C)[C@H](OC(C)=O)[C@@H]1C [RIFAMYCIN],31.6 µM,inactive,
CN(C)[C@@H]1C(O)=C(C(=O)NCN2CCCC2)C(=O)[C@@]2(O)C(O)=C3C(=O)c4c(O)cccc4[C@@](C)(O)[C@H]3C[C@@H]12 [ROLITETRACYCLINE],1.87 µM,inactive,
C1CCSC1 [TETRAHYDROTHIOPHENE],122 µM,Active,
CETRIMIDE [listing 1 of 2 here],15.9 µM,,
CETRIMIDE [listing 2 of 2 here],,inactive,inhibition [3]: 0.7%; Activity [4]: inactive; inhibition [5]: 112%
"N,N,N-trimethylhexadecan-1-aminium bromide",,inactive,inhibition [3]: 0.5%; Activity [4]: inactive; Activity [6]: Active; inhibition [5]: 9.8%
